In ChEMBL document CHEMBL4765233, “From Lead to Drug Candidate: Optimization of 3-(Phenylethynyl)-1H-pyrazolo[3,4-d]pyrimidin-4-amine Derivatives as Agents for the Treatment of Triple Negative Breast Cancer” (J Med Chem, 2016):
Activity calls are given as the source filed them. No cut-off for these calls is given here.

Columns and labels:
MDA-MB-231 [1] = assay: Antitumor activity against human MDA-MB-231 cells xenografted in SCID mouse assessed as tumor growth inhibition at 40 mg/kg, po qd for 21 days and measured every 3 days; type: functional; conditions: MDA-MB-231, po, 504 h, time 21 day
Procedure, shortened: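 SCID mice (5−6 weeks) injected subcutaneously with 100 μL of cells at 5 × 10^7/mL. At 150−200 mm3 mice randomized, 6 per group. Oral compounds given in water with 25% PEG400 plus 5% DMSO; paclitaxel given 10 mg/kg/week iv. Tumor volume a×b²/2 and body weight measured every 3 days. Inhibition rate (c−d)/c×100% against vehicle control.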

[2] = Metabolic stability in mouse liver microsomes assessed as parent compound remaining at 1 uM measured after 60 mins in presence of NADPH by HPLC-MS/MS analysis; type: ADME, Microsome; conditions: read-out: Stabilty
Procedure, shortened: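 Compound at 1 μM incubated with 0.5 mg/mL liver microsomes and 1 mM NADPH. Samples taken at 0, 10, 15, 30, 45 and 60 min and quenched with acetonitrile. After centrifugation, supernatant analysed by HPLC-MS/MS, with percent parent remaining relative to the 0 min area.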

[3] = target: Receptor tyrosine-protein kinase erbB-2 (Homo sapiens, UniProt P04626, G778D); assay: Inhibition of human recombinant ERBB2 G778D mutant (676 to end residues) using poly(Glu,Tyr)4:1 as substrate incubated for 40 mins in presence of [gamma33P-ATP] by radiometric scintillation counting analysis
Chain of Receptor tyrosine-protein kinase erbB-2 (P04626 23-1255 G778D limits assumed): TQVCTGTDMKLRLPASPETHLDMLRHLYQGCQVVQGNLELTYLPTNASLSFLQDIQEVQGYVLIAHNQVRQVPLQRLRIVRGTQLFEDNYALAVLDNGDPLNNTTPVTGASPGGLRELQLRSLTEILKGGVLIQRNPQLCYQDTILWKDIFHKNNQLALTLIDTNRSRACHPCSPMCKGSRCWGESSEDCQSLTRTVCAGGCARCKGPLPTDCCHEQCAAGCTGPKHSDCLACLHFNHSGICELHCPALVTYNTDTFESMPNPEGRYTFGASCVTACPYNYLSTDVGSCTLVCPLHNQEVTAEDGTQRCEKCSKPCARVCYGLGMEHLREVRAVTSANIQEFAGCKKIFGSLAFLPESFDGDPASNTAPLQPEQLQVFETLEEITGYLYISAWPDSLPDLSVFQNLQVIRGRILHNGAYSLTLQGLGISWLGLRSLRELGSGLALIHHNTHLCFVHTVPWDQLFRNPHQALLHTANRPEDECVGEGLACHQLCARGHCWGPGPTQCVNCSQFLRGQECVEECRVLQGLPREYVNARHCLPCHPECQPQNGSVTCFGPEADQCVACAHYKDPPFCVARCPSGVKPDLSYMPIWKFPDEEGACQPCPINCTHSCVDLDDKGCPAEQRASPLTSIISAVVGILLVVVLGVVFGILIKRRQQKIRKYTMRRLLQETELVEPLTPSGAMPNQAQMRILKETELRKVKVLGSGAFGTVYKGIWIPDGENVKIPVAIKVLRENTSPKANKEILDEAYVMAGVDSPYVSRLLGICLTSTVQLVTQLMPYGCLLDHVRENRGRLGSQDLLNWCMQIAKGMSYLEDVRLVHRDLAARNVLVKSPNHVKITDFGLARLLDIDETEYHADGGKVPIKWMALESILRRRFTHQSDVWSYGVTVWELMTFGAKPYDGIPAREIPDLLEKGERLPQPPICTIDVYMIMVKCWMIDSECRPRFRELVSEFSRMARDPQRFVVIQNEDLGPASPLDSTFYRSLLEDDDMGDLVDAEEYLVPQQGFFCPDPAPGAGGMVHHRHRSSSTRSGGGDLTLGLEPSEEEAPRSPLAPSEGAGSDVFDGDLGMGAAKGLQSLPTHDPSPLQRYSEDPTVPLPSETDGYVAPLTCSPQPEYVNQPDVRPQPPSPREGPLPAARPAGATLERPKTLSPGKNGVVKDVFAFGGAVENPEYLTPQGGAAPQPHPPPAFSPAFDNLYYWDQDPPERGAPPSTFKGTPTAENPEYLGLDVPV

[4] = Inhibition of human recombinant EGFR T790M/L858R mutant (696 to end residues) using GGMEDIYFEFMGGKKK as substrate incubated for 40 mins in presence of [gamma33P-ATP] by radiometric scintillation counting analysis
Procedure, shortened: (§1)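 Radiometric kinase assay run as an external profiling service, with ATP at the Km of each kinase. IC50 values are means of two independent experiments.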

[5] = Inhibition of human recombinant EPHB2 A848S/K918E mutant (560 to end residues) using poly(Glu,Tyr)4:1 as substrate incubated for 40 mins in presence of [gamma33P-ATP] by radiometric scintillation counting analysis; procedure, shortened: as §1
Ephrin type-A receptor 7 = Ephrin type-A receptor 7 (Homo sapiens, UniProt Q15375); assay: Inhibition of human recombinant EPHA7 (613 to 909 residues) using KTFCGTPEYLAPEVRREPRILSEEEQEMFRDFDYIADWC incubated for 40 mins in presence of [gamma33P-ATP] by radiometric scintillation counting analysis; procedure, shortened: as §1
Chain of Ephrin type-A receptor 7 (Q15375 whole entry, the tested form may be a part): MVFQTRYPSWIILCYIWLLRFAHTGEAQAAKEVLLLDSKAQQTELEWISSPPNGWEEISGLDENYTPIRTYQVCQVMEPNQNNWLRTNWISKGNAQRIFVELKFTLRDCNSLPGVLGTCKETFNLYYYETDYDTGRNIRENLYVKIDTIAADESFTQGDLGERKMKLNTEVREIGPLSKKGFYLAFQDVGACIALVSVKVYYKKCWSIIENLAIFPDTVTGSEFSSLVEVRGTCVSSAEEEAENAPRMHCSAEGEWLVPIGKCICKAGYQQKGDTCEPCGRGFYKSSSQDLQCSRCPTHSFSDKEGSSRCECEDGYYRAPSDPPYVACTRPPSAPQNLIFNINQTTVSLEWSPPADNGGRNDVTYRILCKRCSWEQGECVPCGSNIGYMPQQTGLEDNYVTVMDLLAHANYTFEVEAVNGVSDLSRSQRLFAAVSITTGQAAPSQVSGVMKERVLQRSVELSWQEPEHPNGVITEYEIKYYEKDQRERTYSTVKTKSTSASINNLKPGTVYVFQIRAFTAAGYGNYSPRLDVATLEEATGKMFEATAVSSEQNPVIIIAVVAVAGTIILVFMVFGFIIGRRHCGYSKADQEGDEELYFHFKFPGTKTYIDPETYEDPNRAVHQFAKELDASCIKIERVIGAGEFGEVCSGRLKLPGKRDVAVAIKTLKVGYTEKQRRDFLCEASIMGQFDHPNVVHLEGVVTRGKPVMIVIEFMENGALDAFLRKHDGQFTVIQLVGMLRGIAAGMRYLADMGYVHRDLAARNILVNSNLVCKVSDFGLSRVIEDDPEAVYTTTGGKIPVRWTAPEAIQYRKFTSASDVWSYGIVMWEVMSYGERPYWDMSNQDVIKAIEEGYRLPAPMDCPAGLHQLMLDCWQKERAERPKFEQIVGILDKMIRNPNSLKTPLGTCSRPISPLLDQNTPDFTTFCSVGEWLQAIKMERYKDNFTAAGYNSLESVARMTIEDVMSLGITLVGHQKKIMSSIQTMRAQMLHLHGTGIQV

MDA-MB-415 = assay: Antiproliferative activity against human MDA-MB-415 cells assessed as reduction in cell viability incubated for 72 hrs by MTT assay; type: functional, cell-based; conditions: MDA-MB-415, 72 h
Procedure, shortened: (§2)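 MTT viability assay. ATCC cell lines were grown in designated medium with 10% FBS at 37 °C, 5% CO2. Cells seeded at 1500−30000 per well and incubated 24 h, then exposed to compound (0−10 μg/mL) for 72 h. MTT added for 2−4 h. Formazan dissolved in DMSO (adherent) or acidified SDS overnight (suspension), absorbance read at 570 nm. Triplicates; IC50 calculated.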

PC-9 = assay: Antiproliferative activity against human PC-9 cells assessed as reduction in cell viability incubated for 72 hrs by MTT assay; type: functional, cell-based; conditions: PC-9, 72 h; procedure, shortened: as §2
MDA-MB-231 [6] = assay: Induction of apoptosis in human MDA-MB-231 cells assessed as necrotic cells at 0.01 uM incubated for 24 hrs by annexin V-FITC and propidium iodide staining based flow cytometry analysis (reference value: 0.2 %); type: functional
MDA-MB-231 [7] = assay: Induction of apoptosis in human MDA-MB-231 cells assessed as necrotic cells at 0.03 uM incubated for 24 hrs by annexin V-FITC and propidium iodide staining based flow cytometry analysis (reference value: 0.2 %); type: functional
MDA-MB-231 [8] = assay: Induction of apoptosis in human MDA-MB-231 cells assessed as late apoptotic cells at 0.1 uM incubated for 24 hrs by annexin V-FITC and propidium iodide staining based flow cytometry analysis (reference value: 0.85 %); type: functional
MDA-MB-231 [9] = assay: Induction of apoptosis in human MDA-MB-231 cells assessed as early apoptotic cells at 0.1 uM incubated for 24 hrs by annexin V-FITC and propidium iodide staining based flow cytometry analysis (reference value: 2 %); type: functional
[10] = target: Proto-oncogene tyrosine-protein kinase Src (Homo sapiens) (UniProt P12931); assay: Inhibition of Src in human MDA-MB-231 cells assessed as inhibition of FAK phosphorylation at 0.1 to 0.3 uM incubated for 20 hrs by Western blot analysis; type: cell-based; conditions: dose 0.1-0.3 µM
Chain of Proto-oncogene tyrosine-protein kinase Src (Homo sapiens) (P12931 2-536 limits assumed): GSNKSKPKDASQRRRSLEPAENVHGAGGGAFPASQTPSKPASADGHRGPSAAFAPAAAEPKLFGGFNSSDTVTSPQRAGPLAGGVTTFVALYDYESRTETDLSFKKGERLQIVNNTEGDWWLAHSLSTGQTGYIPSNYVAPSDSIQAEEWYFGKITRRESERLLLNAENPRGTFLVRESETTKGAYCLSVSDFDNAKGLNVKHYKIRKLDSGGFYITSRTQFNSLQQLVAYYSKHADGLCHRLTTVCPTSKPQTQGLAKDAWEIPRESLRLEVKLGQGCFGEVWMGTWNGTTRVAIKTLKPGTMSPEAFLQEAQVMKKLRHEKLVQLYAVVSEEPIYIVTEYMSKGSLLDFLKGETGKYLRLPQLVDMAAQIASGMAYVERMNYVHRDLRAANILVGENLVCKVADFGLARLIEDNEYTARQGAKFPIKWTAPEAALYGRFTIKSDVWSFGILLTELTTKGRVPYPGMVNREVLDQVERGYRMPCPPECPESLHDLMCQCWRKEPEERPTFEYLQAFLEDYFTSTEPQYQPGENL
Procedure, shortened: (§3)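 MDA-MB-231 cells treated with a series of concentrations for 20 h at 37 °C. Cells washed with ice-cold saline and lysed in RIPA buffer with protease cocktail. Lysates cleared at 12000 rpm for 10 min at 4 °C and protein quantified by Bradford. Equal protein separated by SDS-PAGE, transferred to PVDF and probed with antibodies.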

MDA-MB-231 [11] = assay: Inhibition of MEK phosphorylation in human MDA-MB-231 cells at 0.01 to 0.3 uM incubated for 20 hrs by Western blot analysis; type: cell-based; conditions: dose 0.01-0.3 µM; procedure, shortened: as §3
[12] = Toxicity against SCID mouse xenografted with human MDA-MB-231 cells assessed as change in body weight at 10 to 40 mg/kg, po QD for 21 days and measured every 3 days; type: organism-based; conditions: in vivo, 504 h, dose 10-40 mg/kg/day, time 21 day
Procedure, shortened: (§4)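 Exponential-phase cells washed and injected subcutaneously (5 × 10^6 cells in 100 μL) into 5–6-week SCID mice. At 150–200 mm3, mice randomised to groups of 6. Oral dosing daily in water with 25% PEG400 and 5% DMSO; paclitaxel 10 mg/kg weekly by tail vein. Body weight measured every 3 days and side effects checked daily.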

[13] = Toxicity against SCID mouse xenografted with human MDA-MB-435 cells assessed as change in body weight at 10 to 40 mg/kg, po QD for 21 days and measured every 3 days; type: organism-based; conditions: in vivo, 504 h, dose 10-40 mg/kg/day, time 21 day; procedure, shortened: as §4
[14] = Acute toxicity in male Sprague-Dawley rat assessed as increase in body weight rate at 200 mg/kg, po administered as single dose observed until day 9 and monitored every 3 days; type: organism-based; conditions: in vivo, 216 h, time 9 day
Procedure, shortened: (§5)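 Sprague-Dawley rats (n = 3) received a single oral dose of 200 mg/kg in sterile water with 25% (v/v) PEG400 plus 5% DMSO. Behaviour and side effects were monitored daily, and average body weight was measured every 3 days.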

[15] = Acute toxicity in female Sprague-Dawley rat assessed as increase of body weight at 200 mg/kg, po administered as single dose and monitored every 3 days; type: organism-based; conditions: in vivo, 72 h; procedure, shortened: as §5
MDA-MB-231 [16] = assay: Inhibition of tumor mitotic index in SCID mouse xenografted with human MDA-MB-231 cells assessed as reduction in Ki67 expression at 40 mg/kg, po QD for 21 days by immunohistochemical staining analysis; type: functional, organism-based; conditions: dose 40.0 mg/kg/day, time 21.0 day
Procedure, shortened: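 SCID mice carried subcutaneous MDA-MB-231 xenografts (5 × 10^6 cells in 100 μL). Oral dosing in water with 25% PEG400 and 5% DMSO began at 150–200 mm3. Tumours were removed at the end of study, formalin-fixed and paraffin-embedded, then immunostained.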

Cc1ccc(NC(=O)c2ccc(C)c(C(F)(F)F)c2)cc1C#Cc1nn([C@H]2CC[C@H](O)CC2)c2ncnc(N)c12
inhibition in vivo at 40 mg/kg/day (MDA-MB-231 [1]): 100%
remaining at 1 h, 1 µM [2]: > 90%
IC50 [3]: 165 nM
IC50 [4]: 8 nM
IC50 [5]: 33 nM
IC50 (Ephrin type-A receptor 7): 143 nM
IC50 (MDA-MB-415): 10 µM
IC50 (PC-9): 152 nM
Activity (MDA-MB-231 [6]): 0.42%
Activity (MDA-MB-231 [7]): 2.42%
Activity (MDA-MB-231 [8]): 17.35%
Activity (MDA-MB-231 [9]): 13.48%
inhibition [10]: Active
inhibition (MDA-MB-231 [11]): Active
Activity [12]: Non-Toxic
Activity [13]: Non-Toxic
Activity [14]: Toxic
Activity [15]: Non-Toxic
inhibition (MDA-MB-231 [16]): Active
